Measurements gathered from unrelated publications.
Protocols differ between the studies behind these lines.
Cell line: Calu-3
Observed: cell growth or viability

With CCS(=O)(=O)N1CC(CC#N)(n2cc(-c3ncnc4[nH]ccc34)cn2)C1 the CC50 was > 60 µM (resazurin).
The CC50 of CN(C)C(=O)COC(=O)Cc1ccc(OC(=O)c2ccc(NC(=N)N)cc2)cc1 is reported as > 200 µM (ATP luminescence).
The CC50 of CN1C(=O)c2ccccc2[S+]([O-])c2cc([N+](=O)[O-])ccc2S1(=O)=O (centres unmarked) is reported as > 100 µM (MTT; 72 h).
COc1cc(Nc2ccnc3ccc(Br)cc23)cc(OC)c1OC has a CC50 of > 60 µM (resazurin).
For CC(C)[C@H](NC(=O)c1ccccc1NC(=O)c1ccccc1)C(=O)N[C@H](CO)C(C)C, the CC50 was > 250 µM (MTT; 48 h).
COc1cc2ncnc(Nc3ccc(F)c(Cl)c3)c2cc1OCCCN1CCOCC1 gave a CC50 of > 60 µM (resazurin).
CCC(CC)COC(=O)[C@H](C)N[P@](=O)(OC[C@H]1O[C@@](C#N)(c2ccc3c(N)ncnn23)[C@H](O)[C@@H]1O)Oc1ccccc1 has a CC50 of ≥ 250 µM (MTT; 48 h).
CCOC(=O)c1c(NCc2ccc(SC)cc2)c2cccc(C)c2[nH]c1=O gave a CC50 of > 100 µM (MTS; 48 h).
O=C(Nc1ccc2c(c1)OCO2)c1nnc(C(=O)N2CCCC(C(=O)NCc3ccccc3)C2)s1 (centres unmarked) has a CC50 of 151 µM (MTT; 48 h).
The CC50 of O=C(NCc1ccc(F)cc1)c1cccc(Nc2ccc(-c3ccccc3)nn2)c1 is reported as > 100 µM (MTS; 48 h).
The CC50 of O=C1Nc2cc(C(F)(F)F)ccc2Oc2ccsc21 is reported as > 100 µM (MTT; 72 h).
